Assay results published in paper PMC3103643 (Journal of natural products, 2011).

Assays:
p65 subunit of NF-κB = p65 subunit of NF-κB (Homo sapiens, UniProt Q04206); assay: Enzyme-based ELISA NF-κB p65 inhibition assay; conditions: read-out: NF-κB p65 inhibition IC50, HeLa cell nuclear extracts
[1] = test system: HT-29 human colon cancer cells; assay: Cytotoxicity assay; assay type: cell-based; conditions: three days incubation, SRB
Method in brief: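 HT-29 cells were trypsinized and seeded, then treated with test compound in DMSO at serial dilutions, with DMSO as negative control and paclitaxel as positive control, for three days at 37 °C, 5% CO2. Cells were fixed for 30 min at room temperature, washed, dried overnight and stained with SRB. Dye was solubilized in tris-base buffer and read at 515 nm. ED50 came from nonlinear regression, triplicates, two independent experiments.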

[2] = test system: HT-29 (colon adenocarcinoma), MCF-7 (breast cancer), and MDA-MB-435 (melanoma); assay: In vivo hollow fiber assay; parameters: species or system human; conditions: highest dose used 20 mg/kg; ip
Method in brief: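 Hollow fibers carried HT-29, MCF-7 and MDA-MB-435 cells. Test compounds and the paclitaxel positive control were dosed ip across 1–20 mg/kg.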

Sequence of p65 subunit of NF-κB (Q04206 whole entry): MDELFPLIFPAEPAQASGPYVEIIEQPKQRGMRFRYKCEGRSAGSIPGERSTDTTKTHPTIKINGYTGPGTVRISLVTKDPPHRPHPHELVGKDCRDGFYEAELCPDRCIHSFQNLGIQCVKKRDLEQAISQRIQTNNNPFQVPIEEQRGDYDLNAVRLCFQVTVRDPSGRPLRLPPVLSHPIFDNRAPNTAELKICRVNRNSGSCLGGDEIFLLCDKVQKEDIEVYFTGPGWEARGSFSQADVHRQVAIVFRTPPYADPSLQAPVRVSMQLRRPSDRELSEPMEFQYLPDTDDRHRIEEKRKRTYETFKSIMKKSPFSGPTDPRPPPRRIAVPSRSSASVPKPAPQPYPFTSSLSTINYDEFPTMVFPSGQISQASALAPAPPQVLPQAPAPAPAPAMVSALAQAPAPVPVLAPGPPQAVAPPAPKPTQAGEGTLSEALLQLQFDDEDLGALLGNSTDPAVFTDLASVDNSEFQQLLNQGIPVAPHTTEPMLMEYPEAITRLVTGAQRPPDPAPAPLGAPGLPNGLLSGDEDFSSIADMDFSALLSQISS

Compound: 1,3,7-trihydroxy-2,4-diisoprenylxanthone [Compound 5]
- IC50 (p65 subunit of NF-κB): 2900 nM
- cytotoxicity ED50 towards HT-29 cells [1]: >10000 nM

Compound: COc1c(OC(C)=O)cc2oc3cc(OC(C)=O)c(CC=C(C)C)c(O)c3c(=O)c2c1CC=C(C)C [Compound 8, 3,6-di-O-acetyl-α-mangostin]
- activity in in vivo hollow fiber assay [2]: inactive
